High-throughput results as filed in PubChem BioAssay.
KCNQ1 inh – inhibitors of human KCNQ1 potassium channel | CHO-K1 KCNQ1, FluxOR thallium flux fluorescence; stronger effect = higher value | B-score at 10 µM | hit rate 1.3% among 310,000 | AID 2642;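 active = compounds whose thallium flux B-score, printed positive for inhibition, exceeds three library SD while starting fluorescence stays within three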;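 also: channel opened by potassium depolarization with thallium stimulus after 20 min compound exposure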
KCNK3 block – human KCNK3 channel inhibition, primary screen; CHO-KCNK3 thallium flux, FluxOR fluorescence; stronger effect = lower value; AID 602410; hit rate 0.84% among 340,000; O14649; B-score at 10 µM;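 active = B-score under library mean minus 4 SD, starting fluorescence ratio at most library mean plus 5 SD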;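 also: more negative B-score means stronger inhibition of thallium flux through KCNK3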
hERG protect – hERG (human) protection from proarrhythmic block | Q12809 | CHO-hERG, FluxOR thallium flux, dofetilide IC70 present | activation (rescue from dofetilide block), less the hit threshold, % at 10 µM | hit rate 0.51% among 310,000;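 active = activation above the mean of controls blocked by dofetilide plus 5 SD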;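 also: thallium influx through hERG after potassium depolarization seen as dye fluorescence rise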
Kir21 block – blocks the mouse Kir2.1 inward-rectifier potassium channel. P35561. HEK293-Kir2.1, FluxOR thallium flux fluorescence; stronger effect = lower value. B-score at 10 µM. hit rate 0.85% among 310,000;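 active = fluorescence ratio B-score at or below minus 3 SD of library scores, with starting-brightness B-score within 2 SD, cut at about -4.2 in these data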;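 also: channel flux triggered by added potassium and thallium sulfate stimulus; B-score of peak minus minimum fluorescence over baseline after thallium stimulus; more negative B-score means stronger Kir2.1 block with less thallium influx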
Target sequence (P35561 whole entry, looked up): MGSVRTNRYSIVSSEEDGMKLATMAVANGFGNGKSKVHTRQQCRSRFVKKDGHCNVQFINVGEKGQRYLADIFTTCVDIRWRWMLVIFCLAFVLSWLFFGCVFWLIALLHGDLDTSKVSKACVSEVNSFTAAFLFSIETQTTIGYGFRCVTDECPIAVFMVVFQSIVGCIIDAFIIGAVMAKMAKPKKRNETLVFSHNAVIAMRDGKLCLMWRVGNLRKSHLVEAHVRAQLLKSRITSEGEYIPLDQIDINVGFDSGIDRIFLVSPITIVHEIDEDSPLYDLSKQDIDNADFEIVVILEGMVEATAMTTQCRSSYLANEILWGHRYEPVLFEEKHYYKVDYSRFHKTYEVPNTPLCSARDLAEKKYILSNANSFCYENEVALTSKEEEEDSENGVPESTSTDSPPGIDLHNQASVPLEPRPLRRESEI
KCNQ1 act – potentiators or activators of human KCNQ1 potassium channel | P51787 | CHO-K1 KCNQ1, thallium flux FluxOR fluorescence; stronger effect = higher value | B-score at 10 µM | hit rate 0.35% among 310,000;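 active = fluorescence ratio B-score, a plate-corrected score, at least three library SD, with initial intensity B-score within 5 SD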
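assay system = KCNQ1-transfected CHO-K1 cells | medium = assay buffer with matched DMSO | probe or stimulus = depolarizing K+/Tl+ stimulus, K2SO4 and Tl2SO4 each 12.5 mM in 5x stock | dosing = single dose | incubation = dye 90 min, compound 20 min, room temperature | detection = kinetic FluxOR fluorescence, 10 s baseline plus 110 s post-stimulus | evaluation = ratio B score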
KCNK9 block – inhibitors of human KCNK9 two-pore domain potassium channel; Q9NPC2; HEK293 KCNK9, FluxOR thallium flux fluorescence; stronger effect = lower value; B-score at 10 µM; hit rate 1.2% among 310,000;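 active = ratio B-score over 3 SD below the library mean, with starting fluorescence within 5 SD of its mean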;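 also: negative B-score means less thallium flux so channel inhibition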
KCNK3 inh conf – human KCNK3 channel inhibition, confirmation assay; shares compounds with KCNK3 block; CHO-KCNK3 thallium flux, FluxOR fluorescence; 0% buffer, 100% carvedilol maximal block; ratio percent of control, % at 10 µM; hit rate 99% among 2,400;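 active = ratio percent of control, averaged over triplicates, above buffer control mean plus 5 SD, cut at about 64% in these data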;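 also: ratio is the fluorescence rise from min to max over baseline after thallium stimulus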
KCNK3 uninduced – KCNK3 inhibitor counter-screen hit in non-induced cells | shares compounds with KCNK3 block | non-induced KCNK3 parental cells, FluxOR thallium flux; stronger effect = lower value | thallium flux ratio (lower = more inhibition) at 10 µM | hit rate 40% among 2,400 | AID 651747;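 active = thallium flux ratio, averaged over three wells, more than 5 SD below the buffer control mean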;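 also: host cells are CHO cells without KCNK3 induction; ratio is peak minus trough fluorescence over baseline then normalized to buffer controls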
* marks the source's active call; other numbers are inactive results; i = inactive; . = not tested or not shown. Only some compounds are listed: those with a hit (about 3.7% of all), similar ones and a draw of the others.

SMILES	KCNQ1 inh	KCNK3 block	hERG protect	Kir21 block	KCNQ1 act	KCNK9 block	KCNK3 inh conf	KCNK3 uninduced
CC1CN(S(=O)(=O)c2cc(C(=O)N(CCc3ccccc3)Cc3ccccc3)ccc2Cl)CC(C)O1 (configuration not stated)	i	-8.7*	-16	0.72	i	i	85*	i
CC(=O)c1ccccc1NC(=O)COC(=O)Cc1cccc(C(F)(F)F)c1	.	i	.	.	.	.	.	.
CCN(Cc1ccc(OC)c(F)c1)C(=O)c1oc2ccccc2c1COC	i	-14*	-8	-2.5	i	i	94*	i
OCCNCCCOc1ccc(Cl)cc1Br	i	i	-15	-1.6	i	i	.	.
COc1ccc(NC(=O)C2CCN(S(=O)(=O)c3ccc4c(c3)CC(C)N4C(C)=O)CC2)c(OC)c1 (configuration not stated)	i	i	-13	0.05	i	i	.	.
COc1ccc(N(C)C(=O)c2ccc3c(Cl)c4c(nc3c2)CCCC4)c(OC)c1	i	i	-14	1	i	i	.	.
CC(C)S(=O)(=O)C1=NSC2=NC(=O)/C(=C\c3ccc(-c4cccc(C(=O)O)c4)o3)C(=N)N21	.	i	.	.	.	.	.	.
CCc1ccc(N2CC(C(=O)N/N=C/c3cc([N+](=O)[O-])ccc3O)CC2=O)cc1 (configuration not stated)	i	-9.1*	-11	0.72	i	i	91*	i
CCOC(=O)C1CCN(C(=O)C2CCC(=O)N(CC3CCCCC3)C2)CC1 (configuration not stated)	i	i	-9	0.05	i	i	.	.
COc1ccccc1N(C)S(=O)(=O)c1ccc(C(=O)Nc2cccc(Br)c2)cc1	.	-12*	.	.	.	.	125*	i
CC1(C)Cc2cccc(C(=O)NCc3ccco3)c2O1	i	-11*	-8	0.05	i	i	105*	i
CC1CC(C)CN(S(=O)(=O)c2ccc(C(C)(C)C)cc2)C1 (configuration not stated)	i	i	-17	2.2	i	i	.	.
CCSc1nnc(-c2cccc(S(=O)(=O)N(CC)CC)c2)n1Cc1ccccc1	i	-9.8*	-28	-0.35	i	i	93*	i
COc1ccc(C)cc1NC(=O)C(OC(=O)c1cnccn1)c1ccccc1 (configuration not stated)	i	i	-16	2.3	i	i	.	.
CC(Cc1ccsc1)NC(=O)CCc1nnc(COc2ccccc2)o1 (configuration not stated)	i	i	-13	-0.3	i	i	.	.
C=CCn1c(C)cc(C(=O)COc2ccc(N(C)S(=O)(=O)c3ccc(NC(C)=O)cc3)cc2)c1C	.	-12*	.	.	.	.	105*	i
Cc1ccc(C)c(N2CCN(C(c3ccc(N(C)C)cc3)c3nnnn3C(C)(C)C)CC2)c1 (configuration not stated)	i	i	-11	-0.78	i	-8.1*	122*	0.15*
Cc1onc(-c2ccccc2)c1-c1ccnn1S(=O)(=O)c1ccc(Cl)cc1	i	-9.4*	-11	-3.6	i	i	103*	i
CCCC(c1nnnn1Cc1cccs1)N1CCN(c2nc3ccccc3s2)CC1 (configuration not stated)	i	-8.9*	-2	0.63	i	-8.1*	104*	i
Cc1cc(C)cc(OCC(=O)Nc2ccccc2N2CCCCC2)c1	i	-10*	-1	-1.9	i	i	94*	i
OC(COC(c1ccccc1)c1ccccc1)CN1CCc2ccccc2C1 (configuration not stated)	i	i	-7	-3.7	i	i	.	.
Cc1cccc2c1-c1sc(C(=O)N3CCCCC3)cc1CO2	i	-12*	-6	1.6	i	i	90*	i
O=C(CSc1nnc(-c2cccnc2)n1Cc1ccccc1)NCc1ccccc1	i	i	-9	-0.76	i	i	.	.
